Source: PubChem BioAssay (SRMLSC)
Fibroblast inh – blocks proliferation of human lung fibroblasts; LL 47 human lung fibroblast viability, ATP luminescence; active compounds read low; viability, % at 10 µM; actives 1.1% (n = 85,000);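 active means viability at or below 50% in the single dose screen; inactive means viability above 50%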;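 further: compound exposure lasted 72 h before the ATP readout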
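test system = LL 47 human lung fibroblasts | amount = 1,150 fibroblasts seeded per well | medium = 15% FBS in IMEM | times = overnight cell rest, 72 h compound treatment at 37 °C | measured by = CellTiter-Glo luminescence measuring cellular ATP | read-out = viability percentage against median untreated-cell control | benchmarks = cell-only wells, no compound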
HUVEC inhibit – blocks proliferation of human endothelial cells | viability, % at 10 µM (by protocol) | HUVEC proliferation, CellTiter-Glo luminescence, 72 h; active compounds read low | actives 1.1% (n = 86,000);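 active means viability at or below 30%; inactive means viability above 30%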
HCT116 PTEN-null – growth suppressors of cells with PTEN tumor suppressor deletion; HCT116 PTEN-null viability, CellTiter-Glo, 60 h; active compounds read low; viability, % at 10 µM; actives 1.2% (n = 140,000);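 active means viability at or below a set limit, 4 SD under the median of all tested compounds, cut at about 3.7% in these data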;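 further: PTEN knockout HCT116 line with beta catenin targeted HCT116 as companion control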
H69AR growth 86K – blocks growth of human H69AR lung tumor cells. H69AR lung tumor viability, ATP luminescence, 72 h; active compounds read low. viability, % at 10 µM. actives 6% (n = 85,000);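 active means viability at or below 40%; inactive means viability above 40%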;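 further: multidrug resistant small cell line overexpressing MRP-1 efflux transporter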
bCat KO growth – beta-catenin-lacking colon tumor cell growth suppression; actives 1.5% (n = 140,000); HCT116 beta-catenin knockout viability, CellTiter-Glo, 60 h; active compounds read low; AID 818; viability, % at 10 µM;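 active means viability at or under a set limit, the compound median less 4 SD, cut at about 6% in these data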
Hits are given with their value. This excerpt belongs to a sample that is enriched for hits.

How did CCCOc1c(OC)cccc1C1CC(=O)Nc2cc3c(cc21)OCO3 (configuration not stated) do in these assays?
Fibroblast inh: inactive; HUVEC inhibit: inactive; HCT116 PTEN-null: inactive; H69AR growth 86K: 16.5; bCat KO growth: inactive

What do the screens show for `CC(NC(=O)c1ccccc1)c1nc2ccccc2n1Cc1ccccc1F` (configuration not stated)?
Fibroblast inh: inactive; HUVEC inhibit: inactive; HCT116 PTEN-null: inactive; H69AR growth 86K: 11.6; bCat KO growth: inactive

What do the screens show for `COc1ccc(-c2cc(C(=O)Nc3ccc(Cl)cc3Cl)c3ccccc3n2)cc1OC`?
HCT116 PTEN-null: inactive; bCat KO growth: 5.4

What do the screens show for `COc1cccc2cc(C(=O)NCc3ccco3)c(=Nc3ccc(C(=O)O)cc3)oc12`?
Fibroblast inh: inactive; HUVEC inhibit: inactive; HCT116 PTEN-null: inactive; H69AR growth 86K: 12; bCat KO growth: inactive

How did COc1ccc2c(c1)OC13CCCCC1C2C(C(=O)c1ccccc1)C(=O)N3 (configuration not stated) do in these assays?
Fibroblast inh: inactive; HUVEC inhibit: inactive; HCT116 PTEN-null: inactive; H69AR growth 86K: inactive; bCat KO growth: inactive

How did O=C(c1ccco1)N1CCN(c2ncnc3c2[nH]c2ccc(Br)cc23)CC1 do in these assays?
Fibroblast inh: inactive; HUVEC inhibit: inactive; HCT116 PTEN-null: inactive; H69AR growth 86K: 38.2; bCat KO growth: inactive

Results for CCOC(=O)c1ccc(N2Cc3ccccc3C2=N)cc1 ?
HCT116 PTEN-null: inactive; bCat KO growth: inactive

How did COc1ccc(OCCSc2nnc(C)n2-c2ccccc2)cc1 do in these assays?
Fibroblast inh: inactive; HUVEC inhibit: inactive; HCT116 PTEN-null: inactive; H69AR growth 86K: 32; bCat KO growth: inactive

Results for COc1cc(OC)cc(-c2nc3ccccc3c(=O)n2OC(=O)c2ccc(C)c(C)c2)c1 ?
HCT116 PTEN-null: inactive; bCat KO growth: inactive

How did COc1ccc(NC(=O)CCC(=O)N/N=C/c2ccc([N+](=O)[O-])s2)cc1 do in these assays?
HCT116 PTEN-null: 1.1; bCat KO growth: 1.4

Results for COc1ccc2c(c1)c1nc3ccccc3nc1n2CC(=O)OC(C)C ?
Fibroblast inh: 38.7; HUVEC inhibit: inactive; HCT116 PTEN-null: 3.7; H69AR growth 86K: 18.5; bCat KO growth: 2.3

Results for CC(C)c1ccc2c(c1)C1Cc3ccccc3C1N2 (configuration not stated) ?
HCT116 PTEN-null: inactive; bCat KO growth: inactive

Results for Cc1cccn2c(=O)c3cc(C(=O)N4CCc5ccccc5C4)n(C)c3nc12 ?
Fibroblast inh: inactive; HUVEC inhibit: inactive; H69AR growth 86K: inactive

What do the screens show for `O=C(c1ccco1)N1CCN(c2ncnc3c2[nH]c2ccccc23)CC1`?
Fibroblast inh: inactive; HUVEC inhibit: inactive; HCT116 PTEN-null: inactive; H69AR growth 86K: inactive; bCat KO growth: inactive

How did C=CCN(C)CCCNC(=O)/C=N/O do in these assays?
Fibroblast inh: inactive; HUVEC inhibit: inactive; HCT116 PTEN-null: inactive; H69AR growth 86K: inactive; bCat KO growth: inactive

How did CCOC(=O)c1c(NC(C)=O)sc2c1CCC(C=NCCCN(CC)CC)=C2Sc1ccccc1 do in these assays?
Fibroblast inh: inactive; HUVEC inhibit: 3.2; H69AR growth 86K: 0.7

Results for O=c1c2c3nc4ccccc4nc3n(-c3cccc(F)c3)c2ncn1Cc1ccc2c(c1)OCO2 ?
Fibroblast inh: inactive; HUVEC inhibit: inactive; H69AR growth 86K: 18

What do the screens show for `Cc1ccc(-c2nnc3ccc(SCC(=O)N4CCc5ccccc54)nn23)cc1`?
Fibroblast inh: inactive; HUVEC inhibit: inactive; HCT116 PTEN-null: inactive; H69AR growth 86K: 31.8; bCat KO growth: inactive

How did CN(C)c1ccc(CNc2ccc3c(c2)ncn3C)cc1 do in these assays?
Fibroblast inh: inactive; HUVEC inhibit: inactive; HCT116 PTEN-null: inactive; H69AR growth 86K: 5.2; bCat KO growth: inactive

Results for CN(C)C(=O)COC(=O)c1ccccc1Nc1ccc(SC(F)F)cc1 ?
HCT116 PTEN-null: inactive; bCat KO growth: inactive

What do the screens show for `CCCOc1c(OC)cccc1C1CC(=O)Nc2cc3c(cc21)OCCO3` (configuration not stated)?
Fibroblast inh: inactive; HUVEC inhibit: inactive; HCT116 PTEN-null: inactive; H69AR growth 86K: 14.7; bCat KO growth: inactive

Results for O=C(NCCc1ccccc1)C(c1cccs1)N(C(=O)CCl)c1ccc(Cl)cc1 (configuration not stated) ?
HCT116 PTEN-null: 0.8; bCat KO growth: 1.1

Results for O=C(NC(=S)NCc1ccccc1)C1CCCCC1 ?
HCT116 PTEN-null: inactive; bCat KO growth: inactive

Results for O=C(Nc1ccc(C(O)(C(F)(F)F)C(F)(F)F)cc1)c1ccc(Cl)c([N+](=O)[O-])c1 ?
HCT116 PTEN-null: 1.8; bCat KO growth: 1.6

What do the screens show for `Cc1nccc2[nH]c(=O)c(C(=O)NC3CCCCC3C)cc12` (configuration not stated)?
Fibroblast inh: inactive; HUVEC inhibit: inactive; HCT116 PTEN-null: inactive; H69AR growth 86K: 36.6; bCat KO growth: inactive

Results for CN1CCc2c(C#N)c(N3CCCCC3)nc(NCc3ccccc3)c2C1 ?
Fibroblast inh: inactive; HUVEC inhibit: 11; HCT116 PTEN-null: 1.4; H69AR growth 86K: 3.4; bCat KO growth: 1.0

How did O=C(O)c1ccc(COc2ccc3c4c(c(=O)oc3c2)CCC4)o1 do in these assays?
Fibroblast inh: inactive; HUVEC inhibit: inactive; HCT116 PTEN-null: inactive; H69AR growth 86K: inactive; bCat KO growth: inactive

What do the screens show for `Cc1occc1-c1nnc(SCC(=O)N2CCc3ccccc32)o1`?
Fibroblast inh: inactive; HUVEC inhibit: inactive; HCT116 PTEN-null: inactive; H69AR growth 86K: 1.3; bCat KO growth: inactive

How did COc1ccc(C/C(C)=N/NC(=O)c2cccnc2)cc1 do in these assays?
HCT116 PTEN-null: inactive; bCat KO growth: inactive

How did COc1ccc(C(C)(C)C)cc1NC(=S)NCCN1CCOCC1 do in these assays?
HCT116 PTEN-null: inactive; bCat KO growth: inactive

What do the screens show for `COc1ccc(N(C(=O)c2ccco2)S(=O)(=O)c2ccccc2)cc1`?
HCT116 PTEN-null: inactive; bCat KO growth: inactive

How did O=C1CCC/C(=N/NC(=O)c2ccc(CN3c4cccc5cccc(c45)S3(=O)=O)cc2)C1 do in these assays?
HCT116 PTEN-null: inactive; bCat KO growth: inactive

How did O=C(NCC1CCCO1)c1ccccc1 (configuration not stated) do in these assays?
Fibroblast inh: inactive; HUVEC inhibit: inactive; HCT116 PTEN-null: inactive; H69AR growth 86K: inactive; bCat KO growth: inactive

How did CCOC(=O)c1c(/N=C/c2cccc(C)c2O)sc2c1CCN(C)C2 do in these assays?
HCT116 PTEN-null: inactive; bCat KO growth: inactive

Results for COc1cc(C(C)=O)ccc1COc1ccc(C(=O)OC(C)C(=O)NC(N)=O)cc1OC (configuration not stated) ?
HCT116 PTEN-null: inactive; bCat KO growth: inactive

What do the screens show for `COc1cc(OC)nc(Oc2ccccc2C(=O)Oc2cccc(C)c2)n1`?
HCT116 PTEN-null: inactive; bCat KO growth: inactive
